Assay results from ChEMBL document CHEMBL3774379, “Synthesis and biological evaluation of quinoline derivatives as potential anti-prostate cancer agents and Pim-1 kinase inhibitors” (Bioorg Med Chem, 2016).
Activity calls are given as the source filed them. The rule behind the calls is not given here.

Legend:
[1] = Antiproliferative activity against human PC3 cells after 96 hrs by MTT assay; type: functional; conditions: PC-3, 96 h
Method in brief: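 PC-3 cells grown in RPMI1640 with 10% heat-inactivated FBS; seeded 2×10³ cells/well, 24 h at 37°C, 5% CO₂, then compound at various concentrations for 96 h. MTT (2 mg/mL) added for 4 h, formazan dissolved in DMSO, absorbance 570 nm. GI₅₀ from inhibition ratios versus untreated cells; three independent experiments, mean reported.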

[2] = Cell cycle arrest in human PC3 cells assessed as cell accumulation at G0/G1 phase at 16 uM after 24 hrs by Propidium Iodide staining based flow cytometric analysis (reference value: 57.1%); type: functional; conditions: PC-3
Method in brief: (§1)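 PC-3 cells in six-well plates treated 0, 8, 12 or 16 μM for 24 or 48 h. Floating and adherent cells pooled, PBS-washed, fixed in ice-cold 70% ethanol at -20°C overnight, treated with 1 mg/mL RNase at 37°C for 30 min, stained with PI at 50 μg/mL final. DNA content read by flow cytometry, excitation 488 nm, emission 625 nm.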

[3] = Cell cycle arrest in human PC3 cells assessed as cell accumulation at sub-G1 phase at 12 uM after 24 hrs by Propidium Iodide staining based flow cytometric analysis (reference value: 1.7%); type: functional; conditions: PC-3; method in brief: as §1
[4] = biological target: T1, Serine/threonine-protein kinase pim-1 (Homo sapiens, UniProt P11309); assay: Inhibition of Pim1 kinase in human PC3 cells assessed as increase in p21 level at 8 to 16 uM after 24 hrs by Western blot analysis; type: cell-based; conditions: PC-3
Target sequence in this assay (P11309 whole entry, looked up): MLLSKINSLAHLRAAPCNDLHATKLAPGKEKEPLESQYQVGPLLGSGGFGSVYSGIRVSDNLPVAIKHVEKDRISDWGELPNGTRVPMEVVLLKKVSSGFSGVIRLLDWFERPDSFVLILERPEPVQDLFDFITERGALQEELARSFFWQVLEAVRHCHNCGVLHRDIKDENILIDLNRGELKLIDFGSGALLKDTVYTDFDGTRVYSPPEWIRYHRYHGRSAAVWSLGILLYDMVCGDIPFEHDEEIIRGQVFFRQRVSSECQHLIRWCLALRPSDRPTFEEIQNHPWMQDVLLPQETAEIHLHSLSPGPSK

[5] = Cell cycle arrest in human PC3 cells assessed as cell accumulation at G2/M phase at 8 uM after 48 hrs by Propidium Iodide staining based flow cytometric analysis (reference value: 32.4%); type: functional; conditions: PC-3; method in brief: as §1
[6] = Cell cycle arrest in human PC3 cells assessed as cell accumulation at G2/M phase at 16 uM after 48 hrs by Propidium Iodide staining based flow cytometric analysis (reference value: 32.4%); type: functional; conditions: PC-3; method in brief: as §1
[7] = Cell cycle arrest in human PC3 cells assessed as cell accumulation at G0/G1 phase at 8 uM after 24 hrs by Propidium Iodide staining based flow cytometric analysis (reference value: 57.1%); type: functional; conditions: PC-3; method in brief: as §1
[8] = Cell cycle arrest in human PC3 cells assessed as cell accumulation at G0/G1 phase at 8 uM after 48 hrs by Propidium Iodide staining based flow cytometric analysis (reference value: 57.9%); type: functional; conditions: PC-3; method in brief: as §1
[9] = Cell cycle arrest in human PC3 cells assessed as cell accumulation at G2/M phase at 12 uM after 48 hrs by Propidium Iodide staining based flow cytometric analysis (reference value: 32.4%); type: functional; conditions: PC-3; method in brief: as §1
[10] = Cell cycle arrest in human PC3 cells assessed as cell accumulation at G0/G1 phase at 16 uM after 48 hrs by Propidium Iodide staining based flow cytometric analysis (reference value: 57.9%); type: functional; conditions: PC-3; method in brief: as §1
[11] = Cell cycle arrest in human PC3 cells assessed as cell accumulation at sub-G1 phase at 16 uM after 48 hrs by Propidium Iodide staining based flow cytometric analysis (reference value: 2.5%); type: functional; conditions: PC-3; method in brief: as §1
[12] = Cell cycle arrest in human PC3 cells assessed as cell accumulation at sub-G1 phase at 12 uM after 48 hrs by Propidium Iodide staining based flow cytometric analysis (reference value: 2.5%); type: functional; conditions: PC-3; method in brief: as §1
[13] = Cell cycle arrest in human PC3 cells assessed as cell accumulation at G2/M phase at 16 uM after 24 hrs by Propidium Iodide staining based flow cytometric analysis (reference value: 32%); type: functional; conditions: PC-3; method in brief: as §1
[14] = biological target: T1, Serine/threonine-protein kinase pim-1; assay: Inhibition of Pim1 kinase (unknown origin) using substrate S3 after 50 mins by HTRF assay
Target sequence in this assay (P11309 whole entry): as the sequence (P11309 whole entry, looked up) above

[15] = Cell cycle arrest in human PC3 cells assessed as cell accumulation at sub-G1 phase at 8 uM after 48 hrs by Propidium Iodide staining based flow cytometric analysis (reference value: 2.5%); type: functional; conditions: PC-3; method in brief: as §1
[16] = Cell cycle arrest in human PC3 cells assessed as cell accumulation at sub-G1 phase at 8 uM after 24 hrs by Propidium Iodide staining based flow cytometric analysis (reference value: 1.7%); type: functional; conditions: PC-3; method in brief: as §1
[17] = biological target: T1, Serine/threonine-protein kinase pim-1; assay: Inhibition of Pim1 kinase in human PC3 cells assessed as decrease in c-Myc level at 8 to 16 uM after 24 hrs by Western blot analysis; type: cell-based; conditions: PC-3
Target sequence in this assay (P11309 whole entry, looked up): as above

[18] = Cell cycle arrest in human PC3 cells assessed as cell accumulation at G0/G1 phase at 12 uM after 48 hrs by Propidium Iodide staining based flow cytometric analysis (reference value: 57.9%); type: functional; conditions: PC-3; method in brief: as §1
[19] = Cell cycle arrest in human PC3 cells assessed as cell accumulation at sub-G1 phase at 16 uM after 24 hrs by Propidium Iodide staining based flow cytometric analysis (reference value: 1.7%); type: functional; conditions: PC-3; method in brief: as §1
[20] = Cell cycle arrest in human PC3 cells assessed as cell accumulation at G2/M phase at 8 uM after 24 hrs by Propidium Iodide staining based flow cytometric analysis (reference value: 32%); type: functional; conditions: PC-3; method in brief: as §1
[21] = Cell cycle arrest in human PC3 cells assessed as cell accumulation at G0/G1 phase at 12 uM after 24 hrs by Propidium Iodide staining based flow cytometric analysis (reference value: 57.1%); type: functional; conditions: PC-3; method in brief: as §1
PC-3 = assay: Induction of ERK phosphorylation in human PC3 cells at 8 to 16 uM after 24 hrs by Western blot analysis; type: cell-based
[22] = biological target: T1, Serine/threonine-protein kinase pim-1; assay: Inhibition of Pim1 kinase in human PC3 cells assessed as decrease in BAD phosphorylation level at 8 to 16 uM after 24 hrs by Western blot analysis; type: cell-based; conditions: PC-3
Target sequence in this assay (P11309 whole entry, looked up): as above

[23] = biological target: T1, Serine/threonine-protein kinase pim-1; assay: Inhibition of Pim1 kinase in human PC3 cells assessed as decrease in 4E-BP1 phosphorylation level at 8 to 16 uM after 24 hrs by Western blot analysis; type: cell-based; conditions: PC-3
Target sequence in this assay (P11309 whole entry, looked up): as above

[24] = biological target: T1, Serine/threonine-protein kinase pim-1; assay: Inhibition of Pim1 kinase in human PC3 cells assessed as increase in p27 level at 8 to 16 uM after 24 hrs by Western blot analysis; type: cell-based; conditions: PC-3
Target sequence in this assay (P11309 whole entry, looked up): as above

[25] = Cell cycle arrest in human PC3 cells assessed as cell accumulation at G2/M phase at 12 uM after 24 hrs by Propidium Iodide staining based flow cytometric analysis (reference value: 32%); type: functional; conditions: PC-3; method in brief: as §1

In the case of `Oc1ccc(Br)c2ccc(Oc3ccccn3)nc12`, the GI50 [1] is reported as over 30 µM.
`COc1ccc(Cl)c2ccc(Nc3cc(Cl)ccn3)nc12` showed a GI50 [1] of over 30 µM.
With `Oc1ccc(Cl)c2ccc(Nc3ccccn3)nc12` the Activity [2] was 48.1%, the Activity [3] was 10.4% and the inhibition [4] was “Dose-dependent effect”. The Activity [5] was 25%, the Activity [6] was 11% and the Activity [7] was 65.2%. The Activity [8] was 52.9%, the Activity [9] was 20% and the Activity [10] was 31%. It also gave an Activity [11] of 52.6%, an Activity [12] of 27.7% and an Activity [13] of 13.9%. The IC50 [14] was 0.75 µM, the Activity [15] was 13.1% and the Activity [16] was 2.9%. For the same compound, the Activity [17] was “Dose-dependent effect”, the Activity [18] was 44.4% and the Activity [19] was 31.5%. The Activity [20] was 19.3%, the GI50 [1] was 1.29 µM and the Activity [21] was 64.5%. The Activity (PC-3) was “Active”, the inhibition [22] was “Dose-dependent effect” and the inhibition [23] was “Dose-dependent effect”. The inhibition [24] was “Dose-dependent effect” and the Activity [25] was 17.3%.
Compound `CN1CCC(CNc2ccc3ncc(-c4cccc(OC(F)(F)F)c4)n3n2)CC1` [SGI-1776] has a GI50 [1] of 4.86 µM.
With `Cc1ccnc(Nc2ccc3c(Cl)ccc(O)c3n2)c1` the GI50 [1] was 10.2 µM.
With `c1ccc(Nc2ccc3ccccc3n2)nc1` the IC50 [14] was over 10 µM and the GI50 [1] was over 30 µM.
With `Oc1ccc(Cl)c2ccc(Sc3ccccn3)nc12` the GI50 [1] was 10.2 µM.
Work on `COc1cccc2ccc(Nc3cc(Cl)ccn3)nc12` yielded a GI50 [1] of 11.8 µM.
Compound `COc1cccc2ccc(Nc3cc(C)ccn3)nc12` has a GI50 [1] of 3.82 µM.
`Cc1ccnc(Nc2ccc3ccccc3n2)c1` gave a GI50 [1] of 26.7 µM.
`COc1ccc(Cl)c2ccc(Nc3ccccn3)nc12` showed a GI50 [1] of 29.2 µM.
Work on `Clc1ccnc(Nc2ccc3ccccc3n2)c1` yielded a GI50 [1] of over 30 µM.
With `COc1ccc(Cl)c2ccc(Nc3cc(C)ccn3)nc12` the GI50 [1] was over 30 µM.
`Oc1ccc(Cl)c2ccc(Nc3cc(Cl)ccn3)nc12` gave a GI50 [1] of 25.5 µM.
In the case of `Cc1ccnc(Nc2ccc3cccc(O)c3n2)c1`, the GI50 [1] is reported as 5.84 µM.
With `Oc1ccc(Cl)c2ccc(Oc3ccccn3)nc12` the GI50 [1] was over 30 µM.
In the case of `Oc1ccc(Br)c2ccc(Sc3ccccn3)nc12`, the GI50 [1] is reported as 10.2 µM.
`Oc1cccc2ccc(Nc3cc(Cl)ccn3)nc12` showed a GI50 [1] of 2.81 µM.
`Oc1cccc2ccc(Nc3ccccn3)nc12` gave a GI50 [1] of 2.6 µM.
With `COc1cccc2ccc(Nc3ccccn3)nc12` the GI50 [1] was 7.47 µM.
For `Oc1cccc2ccc(Oc3ccccn3)nc12`, the GI50 [1] was over 30 µM.
Compound `Oc1cccc2ccc(Sc3ccccn3)nc12` has an IC50 [14] of over 10 µM and a GI50 [1] of 20.9 µM.
